Compound activity as filed in PubChem BioAssay.
A selection: hits, their analogues and other compounds. The true share with any hit is near 4.6%.
CHO parental Ca: counter-screen for OX1R antagonists: effect in parental CHO cells. parental CHO-K1, ATP-induced calcium, Fluo-8 fluorescence. inhibition, % at 5.6 µM. 330,000 tested, 0.63% active. AID 463079;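 active = inhibition above that plate's mean sample inhibition plus 3 SD, cut at about 26% in these data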
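Test system: untransfected parental CHO cell line. Compound: one dose, 5.6 µM nominal. Detection: intracellular calcium via Fluo-8 no-wash fluorescent dye. Measure: % inhibition. Benchmarks: ATP-challenged DMSO wells low, unchallenged DMSO wells high.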
TAAR1 antag: antagonists of human TAAR1; 360,000 tested, 1.5% active; AID 624466; Q96RJ0; inhibition, % at 3 µM; CHO RD-HGA16 TAAR1, Fluo-8 calcium fluorescence, antagonist;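 active = inhibition above a per-plate cutoff, the mean inhibition of test compounds on that plate plus 3 SD, cut at about 49% in these data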
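Assay system: CHO-derived RD-HGA16 cells stably expressing human TAAR1 plus Gα16. Timing: 140 s kinetic read after compound, 140 s after agonist. Technique: kinetic Fluo-8 calcium fluorescence measurement. Measure: % inhibition of agonist calcium response.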
OX1R antag-1: blocks the human orexin 1 receptor; O43613; OX1R-expressing cells, FRET antagonist read-out; inhibition, % at 6.6 µM; 330,000 tested, 1.8% active; AID 485270; in the data active = inhibition mostly above about 38%, no sharp cut-off; inactive = mostly below about 40%
GPR7 antag: antagonists of human GPR7 (neuropeptides B/W receptor 1) | inhibition, % at 4.4 µM | 290,000 tested, 1.1% active | GPR7-expressing cells, fluorescence antagonist assay; in the data active = inhibition above about 16%, passing the limit was not always enough;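 also: cells stimulated with the agonist NPW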
Target sequence (P48145 whole entry, looked up): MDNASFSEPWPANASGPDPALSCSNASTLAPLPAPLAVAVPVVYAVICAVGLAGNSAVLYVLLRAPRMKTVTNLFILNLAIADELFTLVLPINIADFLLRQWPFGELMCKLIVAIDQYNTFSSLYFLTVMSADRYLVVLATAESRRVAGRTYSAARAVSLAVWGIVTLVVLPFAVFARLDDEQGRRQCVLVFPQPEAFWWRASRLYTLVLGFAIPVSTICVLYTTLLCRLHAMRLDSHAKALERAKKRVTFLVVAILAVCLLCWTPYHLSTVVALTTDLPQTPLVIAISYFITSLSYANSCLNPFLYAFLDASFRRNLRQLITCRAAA
TAAR1 agonist: human TAAR1 agonism; CHO RD-HGA16 TAAR1, Fluo-8 calcium fluorescence; vehicle wells 0%, saturating PEA agonist 100%; AID 624467; 360,000 tested, 0.99% active; Q96RJ0; activation, % at 3 µM;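 active = activation above the mean activation of all test compounds in the run plus 3 SD, cut at about 38% in these data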
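Test system: RD-HGA16 (CHO) cells co-expressing Gα16 and hTAAR1; dosing: one-point dosing at 3 µM (nominal); timing: 17-24 h seeding, 75 min 37 °C dye, 30 min RT; signal: kinetic Fluo-8 calcium fluorescence; read-out basis: % activation relative to PEA EC100 response; controls: DMSO and PEA EC100; replicates: n 1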
OX1R antag-2: human HCRTR1 antagonism | CHO/OX1R cells, Fluo-8 calcium fluorescence, orexin A | 330,000 tested, 0.43% active | inhibition, % at 5 µM | AID 434989;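 active = inhibition above its plate's threshold, mean inhibition of all tested compounds on the plate plus 3 SD, cut at about 37% in these data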
Numbers stand for hits; . = inactive; / = no result given.

SMILES	CHO parental Ca	TAAR1 antag	OX1R antag-1	GPR7 antag	TAAR1 agonist	OX1R antag-2
CC(=O)N1CCc2cc(S(=O)(=O)NCCC3=CCCCC3)ccc21	38	.	.	.	.	.
O=C(Nc1cccc(Cl)c1)C1C2CCC3C(CCC21)C3(Cl)Cl (stereo unspecified)	.	.	.	41.5	.	.
CCn1c2c(n(C(C)=O)c1=O)C=C(C(=O)N1CCCC1)C(C)C(c1ccccc1)=C2 (stereo unspecified)	/	.	/	/	.	/
CC(C)NC(=O)Nc1cccc2c1O[C@H](CN(C)C(=O)Nc1ccccc1)[C@@H](C)CN([C@H](C)CO)C2=O	.	.	.	/	.	.
CCC(=O)c1ccc(OCc2ccc(C(=O)c3ccccc3)cc2)cc1	65	.	.	.	.	.
COc1cccc(NC(=O)CCN2C(=O)c3ccc([N+](=O)[O-])cc3C2=O)c1	.	.	50	.	.	.
CN(CCO)c1cc(N(C)CCO)c([N+](=O)[O-])cc1[N+](=O)[O-]	.	.	.	.	.	.
CCCCS(=O)(=O)N1CCCc2nc(-c3ccc(Br)cc3)ccc21	/	.	/	/	.	/
CNC(=O)/C(=C\c1ccc([N+](=O)[O-])cc1)NC(C)=O	.	.	73	.	.	.
CCOc1ccccc1CNS(=O)(=O)c1ccc(-c2cnc(C3CC3)o2)cc1	33	58	.	.	.	.
CN(C)C(CNc1ccc(S(C)(=O)=O)cc1[N+](=O)[O-])Cc1ccccc1 (stereo unspecified)	.	.	43	.	.	.
C=CCn1c(SCc2ccc(Br)cc2F)nc2cc(C(=O)O)ccc2c1=O	.	.	.	.	.	.
CCCCC(=O)Nc1ccc(C(=O)c2ccccc2)cc1	.	.	.	20.0	.	.
C=CC[C@H](CC(=O)N(CCO)Cc1ccccc1)C(=O)NC[C@H](OC(=O)[C@@H](CC=C)Cc1ccc(F)cc1)c1ccccc1	.	90	.	/	.	.
COc1ccc(CCNC(=O)c2ccc(Br)o2)cc1Br	/	.	/	/	.	/
Cc1ccccc1C(=O)N1CCC2CC1c1cc(-c3ccc(F)cc3)ccc12 (stereo unspecified)	/	59	/	/	.	/
O=C(CSc1ccccc1)OCC(=O)N1CCN(C(=O)c2ccco2)CC1	.	.	.	/	.	.
CCOC(=O)C1=NN(C(=O)c2cccc(Br)c2)C(O)(C(C)(C)C)C1 (stereo unspecified)	.	/	.	.	/	.
Cc1nn(-c2ccccc2)nc1C(=O)Oc1cc(C(F)(F)F)nn1-c1ccccc1	.	.	.	.	.	.
CCOC(=O)c1c(C)[nH]c(C)c1C(=O)COC(=O)/C=C/c1ccccc1[N+](=O)[O-]	.	.	35.3	/	.	.
COc1ccc(N(S(=O)(=O)c2ccccc2)S(=O)(=O)c2ccccc2)c(N)c1	.	51	.	/	.	.
O=C(O)c1cccc(NS(=O)(=O)c2cccc3nsnc23)c1	.	.	.	.	.	.
O=C(CCCN1C(=O)c2ccccc2C1=O)NCCN1C(=O)S/C(=C\c2cccs2)C1=O	.	.	66	.	.	.
Cc1noc(C)c1COC(=O)c1cccc(S(=O)(=O)N2CCCCCC2)c1	49.3	.	.	.	.	.
O=C(CC[C@H]1O[C@@H](n2ccc(=O)[nH]c2=O)[C@H](O)[C@@H]1O)N[C@H](Cc1ccccc1)C(=O)NCC1CCCO1 (stereo partly specified)	/	.	/	/	.	/
SMILES	CHO parental Ca	TAAR1 antag	OX1R antag-1	GPR7 antag	TAAR1 agonist	OX1R antag-2
Cc1cc(C)c2cc(C#N)c(NCCNC(=O)c3cccnc3)nc2c1	/	.	/	/	.	/
CC(C)(C)OC(=O)NCc1ccc(CNC(=O)c2[nH]cnc2C(=O)N[C@@H](Cc2ccccc2)C(=O)OCc2ccccc2)cc1	.	.	.	.	.	.
COC(=O)C1=C(C)N(Cc2ccc(C(F)(F)F)cc2)C(=NCc2cc(OC)c(OC)c(OC)c2)NC1c1cccc(Cl)c1 (stereo unspecified)	/	.	/	/	.	/
Cc1cccc(NC(=O)Nc2ccc3c(c2)N(C)C(=O)CS3)n1	.	.	.	.	.	.
CC(=O)Nc1cccc(-c2nnc(-c3ccc(C)cc3)o2)c1	/	.	/	.	.	/
CC(C)c1cc(C(=O)OCC(=O)NC(=O)NCc2ccco2)c(O)c(C(C)C)c1	.	.	.	16.9	.	.
CCc1c(C)sc(NC(=S)Nc2cccnc2)c1C(=O)OC	.	.	.	.	.	.
O=C1O[C@@H](c2ccccc2)C[C@@H](O)[C@H](O)CCCc2ccccc21	/	.	/	/	.	/
CCOc1ccc(Nc2ccc3nonc3c2[N+](=O)[O-])cc1	.	.	45	.	.	.
COc1cccc(CNC(=O)c2ccc(CS(=O)(=O)Cc3ccccc3C)o2)c1	.	.	.	.	.	.
CC(C)NC(=O)CN(Cc1ccc(F)cc1)C(=O)CCC(=O)Nc1nccs1	.	.	.	.	.	.
COc1ccc(N)c2c1C(=O)c1ccccc1C2=O	.	.	70	.	.	.
COc1cc(CCCN2CCNC[C@@H]2c2ccccc2)cc(OC)c1OC	.	.	.	/	.	.
Cc1ccc(S(=O)(=O)N2CCOCC2)cc1NC(=O)CNCc1ccc(Cl)cc1Cl	.	59	.	/	.	.
COc1ccc(-c2cc(C(=O)Nc3cc(S(=O)(=O)N4CCOCC4)ccc3N3CCOCC3)c3ccccc3n2)cc1	.	54	.	.	.	.
CCOC(=O)c1cnc(SCc2nc(N)nc(Nc3ccc(F)cc3)n2)nc1N	.	.	61	.	.	.
O=C(NC(=S)NCc1cccnc1)c1ccc([N+](=O)[O-])cc1	.	.	75	.	.	.
Clc1ccc(Nc2ccc(NCc3ccccc3)nn2)cc1	.	.	.	19	.	.
CN(C)CCCN(C(=O)c1ccc([N+](=O)[O-])s1)c1nc2cc3c(cc2s1)OCCO3	.	.	78	.	.	.
COc1cccc(-c2c(-c3ccccc3OC)ncn2Cc2cccc(-c3ccccc3)c2)c1	/	.	/	/	.	/
COc1ccccc1N1C(=O)c2ccc(C(=O)Nc3nccs3)cc2C1=O	.	.	.	.	.	.
O=C(CSc1ccc2ccccc2c1)NC1CCCc2ccccc21 (stereo unspecified)	.	.	70.7	.	.	.
CC(C)(C)c1ccc(S(=O)(=O)Nc2ccc(Cc3ccncc3)cc2)cc1	.	.	.	.	46	.
COc1ccc(CCNc2nc(C)nc3c2oc2ccccc23)cc1OC	58	49	54	.	.	.
COc1ccc(C(=O)NC2CCCc3c2cnn3-c2cccc(C)c2C)o1 (stereo unspecified)	.	.	68.1	.	.	.
COc1ccc(CCNC(=O)C2CC3Cn4c(nc5cc(Cl)c(Cl)cc54)C3N2C)cc1 (stereo unspecified)	.	.	.	/	.	.
O=c1[nH]c2cc3c(cc2cc1CN(Cc1ccc2c(c1)OCO2)Cc1nnnn1CC1CCCO1)OCO3 (stereo unspecified)	.	.	49	.	.	.
